Results from paper PMC11324745 (Nature Communications, 2024).

Assays:
Brca1^Δ11;Δ11 MEFs = details: cited from earlier work
[1] = tested on: DLD1 BRCA2-KO (BRCA2 -/-, null) cells; test: Colony survival assay, DLD1 BRCA2-KO; type: cell-based; details: DLD1 isogenic pair, vs BRCA2-WT
Method in brief: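 Isogenic pairs (DLD1 in RPMI; HCT 116 in DMEM; each with 10% FBS, glutamine, non-essential amino acids) seeded in 24-well plates: 800 cells/well for BRCA-null and 200 cells/well for wild-type. Test compound exposure with medium changed every 2–3 days for 10–12 days. Fixed in water:ethanol:acetic acid 5:4:1, stained with 0.5% crystal violet for 2 h, colonies counted manually. Mean ± S.E.M.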

Brca1^cc/cc MEFs = test: Colony survival assay, Brca1 cc/cc MEFs; type: cell-based, mouse; details: vs Brca1-WT MEFs
Polθ-hel = Polθ-hel (Homo sapiens, UniProt O75417); details: cited from earlier work
Polθ-hel, sequence (O75417 1-894): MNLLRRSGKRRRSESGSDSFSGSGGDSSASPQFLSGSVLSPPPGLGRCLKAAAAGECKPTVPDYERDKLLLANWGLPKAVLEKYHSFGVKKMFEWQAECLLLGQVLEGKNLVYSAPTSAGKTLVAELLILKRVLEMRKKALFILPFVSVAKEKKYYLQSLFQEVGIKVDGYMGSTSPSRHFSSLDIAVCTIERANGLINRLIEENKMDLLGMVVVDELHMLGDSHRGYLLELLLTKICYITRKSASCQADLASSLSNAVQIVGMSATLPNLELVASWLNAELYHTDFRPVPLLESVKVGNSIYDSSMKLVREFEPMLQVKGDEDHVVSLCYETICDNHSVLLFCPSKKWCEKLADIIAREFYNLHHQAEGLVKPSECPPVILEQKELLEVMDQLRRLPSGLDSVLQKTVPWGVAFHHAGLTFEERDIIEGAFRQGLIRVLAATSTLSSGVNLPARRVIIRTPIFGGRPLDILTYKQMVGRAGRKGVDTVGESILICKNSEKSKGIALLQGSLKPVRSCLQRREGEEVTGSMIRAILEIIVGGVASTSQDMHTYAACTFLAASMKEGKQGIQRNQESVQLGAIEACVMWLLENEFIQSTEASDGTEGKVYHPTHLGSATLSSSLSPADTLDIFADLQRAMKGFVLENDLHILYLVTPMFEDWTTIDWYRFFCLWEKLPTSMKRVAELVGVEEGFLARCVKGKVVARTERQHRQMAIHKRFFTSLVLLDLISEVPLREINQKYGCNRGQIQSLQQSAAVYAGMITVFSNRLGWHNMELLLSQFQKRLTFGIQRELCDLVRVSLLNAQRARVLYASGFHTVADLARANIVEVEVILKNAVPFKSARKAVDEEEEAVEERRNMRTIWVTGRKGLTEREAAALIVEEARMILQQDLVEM

BRCA1-deficient cells = details: read-out: IC50 in BRCA1-deficient cells; cited from earlier work

Compound	activity against Brca1 Δ11 MEFs (Brca1^Δ11;Δ11 MEFs)	colony survival, killing of BRCA2-KO cells [1]	colony survival, killing of Brca1 cc/cc MEFs (Brca1^cc/cc MEFs)	inhibition of Polθ-hel ssDNA binding (Polθ-hel)	IC50 (BRCA1-deficient cells)
Cc1cccc(N(C)C(=O)[C@@H]2[C@H](O)CCN2c2nc(C)cc(C(F)(F)F)c2C#N)c1 [ART558]	relatively modest activity	–	–	–	–
CO[C@@H]1[C@@H](OC(N)=O)[C@@H](O)[C@H](Oc2ccc3c(O)c(NC(=O)c4ccc(O)c(CC=C(C)C)c4)c(=O)oc3c2C)OC1(C)C [Novobiocin]	–	selective killing of BRCA2-KO cells at significantly higher concentrations	no preferential killing of these cells up to 10 μM	inhibits Polθ-hel ssDNA binding	50 to 100 µM
